System: Bladder 5637 cells viability, CellTiter-Glo, 72 h
Experiment: viability of human bladder carcinoma cells – cell-based, set 3, cytotoxicity control for bacterial capsule biogenesis inhibitors, dose response (AID 504831)
In short: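 Test system: human bladder carcinoma 5637 cell line / Schedule: 72 h compound exposure of cells / Controls: Hyamine positive control, untreated cell control / Measured by: CellTiter-Glo luminescence / Read-out basis: CC50 from dose-response fit, viability versus mean cell-only control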

| SMILES | CC50 [µM] |
| --- | --- |
| O=C(Nc1cc(-c2ccccc2)sc1C(=O)O)c1ccc(Br)o1 | 104 |
| Cc1c(C(=O)Nc2cc(-c3ccccc3)sc2C(=O)O)oc2ccccc12 | 48.7 |
| O=C(Nc1cc(-c2ccccc2)sc1C(=O)O)c1cccc(Cl)c1 | 52.6 |
| Cc1onc(-c2ccccc2)c1C(=O)Nc1cc(-c2ccccc2)sc1C(=O)O | 52.6 |
| O=C(O)c1sc(-c2ccccc2)cc1NC(=O)C1CCCC1 | 169 |
| CCOc1ccc(-c2cc(NC(=O)c3ccc(OC)c(OC)c3)c(C(=O)O)s2)cc1 | 82.8 |
| CCOc1ccc(-c2cc(NC(=O)c3cccc(Cl)c3)c(C(=O)O)s2)cc1 | 83.9 |
| COC(=O)c1sc(-c2ccccc2)cc1NC(=O)c1c(F)cccc1F | 10.4 |
| Cc1ccc(C(=O)Nc2cc(-c3ccccc3)sc2C(=O)O)s1 | 63.6 |
| O=C(O)c1sc(-c2ccccc2)cc1NC(=O)C1CCCCC1 | 115 |
| O=C(Nc1cc(-c2ccccc2)sc1C(=O)O)c1cccs1 | 89.3 |
| O=C(Nc1cc(-c2ccccc2)sc1C(=O)O)c1cc2ccccc2o1 | 167 |
| O=C(Nc1cc(-c2ccccc2)sc1C(=O)O)c1cccc(F)c1 | 76.9 |
| O=C(Nc1cc(-c2ccccc2)sc1C(=O)O)c1ccc(Cl)s1 | 71.5 |
| O=C(Nc1cc(-c2ccccc2)sc1C(=O)O)c1ccc2c(c1)OCCO2 | 82.1 |
| O=C(Nc1cc(-c2ccccc2)sc1C(=O)O)c1cc(Cl)c2c(c1)OCCO2 | 242 |
